Reference: ChEMBL document CHEMBL4715736, “Identification of anticancer agents based on the thieno[2,3-b]pyridine and 1H-pyrazole molecular scaffolds” (2016)

Assays:
Format in all cases: functional
HL-60(TB) [1] = assay: Growth inhibition of human HL-60(TB) cells assessed as cell growth at 0.01 uM incubated for 48 hrs by sulforhodamine B assay relative to control; settings: read-out: Activity
Outline: (§1)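 Screened by the NCI Developmental Therapeutics Program on its panel of 60 human tumour cell lines. Compounds were first tested at a single 10 µM dose, and compounds active there went to dose-response curves. Growth is expressed relative to untreated control (100%). GI50 (50% of maximal proliferation inhibition) and TGI (total growth inhibition) were derived from the dose-response data.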

SF-539 = assay: Growth inhibition of human SF-539 cells assessed as cell growth at 0.01 uM incubated for 48 hrs by sulforhodamine B assay relative to control; settings: read-out: Activity
HL-60(TB) [2] = assay: Growth inhibition of human HL-60(TB) cells assessed as cell growth at 0.1 uM incubated for 48 hrs by sulforhodamine B assay relative to control; settings: read-out: Activity; outline: as §1
HOP-92 = assay: Growth inhibition of human HOP-92 cells assessed as cell growth at 0.1 uM incubated for 48 hrs by sulforhodamine B assay relative to control; settings: read-out: Activity
HL-60(TB) [3] = assay: Growth inhibition of human HL-60(TB) cells assessed as cell growth at 1 uM incubated for 48 hrs by sulforhodamine B assay relative to control; settings: read-out: Activity; outline: as §1
HL-60(TB) [4] = assay: Growth inhibition of human HL-60(TB) cells assessed as cell growth at 100 uM incubated for 48 hrs by sulforhodamine B assay relative to control; settings: read-out: Activity; outline: as §1
A549 = assay: Growth inhibition of human A549/ATCC cells assessed as cell growth at 100 uM incubated for 48 hrs by sulforhodamine B assay relative to control; settings: read-out: Activity
Outline: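 NCI Developmental Therapeutics Program NCI60 panel. Compounds that were active in the 10 µM one-dose screen went on to dose–response testing. Growth at each concentration is expressed relative to untreated control (100%). GI50 (concentration giving 50% of maximal inhibition of proliferation) and TGI (concentration giving total growth inhibition) were derived from the curves.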

HL-60(TB) [5] = assay: Growth inhibition of human HL-60(TB) cells incubated for 48 hrs by sulforhodamine B assay; outline: as §1
EKVX [6] = assay: Growth inhibition of human EKVX cells assessed as cell growth at 10 uM incubated for 48 hrs by sulforhodamine B assay relative to control; settings: read-out: Activity
EKVX [7] = assay: Growth inhibition of human EKVX cells assessed as cell growth at 0.01 uM incubated for 48 hrs by sulforhodamine B assay relative to control; settings: read-out: Activity
EKVX [8] = assay: Growth inhibition of human EKVX cells assessed as cell growth at 0.1 uM incubated for 48 hrs by sulforhodamine B assay relative to control; settings: read-out: Activity
EKVX [9] = assay: Growth inhibition of human EKVX cells assessed as cell growth at 1 uM incubated for 48 hrs by sulforhodamine B assay relative to control; settings: read-out: Activity
EKVX [10] = assay: Growth inhibition of human EKVX cells assessed as cell growth at 100 uM incubated for 48 hrs by sulforhodamine B assay relative to control; settings: read-out: Activity
EKVX [11] = assay: Growth inhibition of human EKVX cells incubated for 48 hrs by sulforhodamine B assay

Compound `Cc1ccc(NC(=O)c2sc3nc4c(cc3c2N)C(=O)CCC4)cc1C` has a growth at 0.01 µM (HL-60(TB) [1]) of 99%, a growth at 0.01 µM (SF-539) of 97% and a growth at 0.1 µM (HL-60(TB) [2]) of 105%. It also gave a growth at 0.1 µM (HOP-92) of 72%, a growth at 1 µM (HL-60(TB) [3]) of 6% and a growth at 100 µM (HL-60(TB) [4]) of -33%. For the same compound, the growth at 100 µM (A549) was 13%, the GI50 (HL-60(TB) [5]) was 0.36 µM and the LC50 (HL-60(TB) [5]) was > 100 µM. For the same compound, the TGI (HL-60(TB) [5]) was 1.72 µM.

Work on `Nc1c(C(=O)Nc2ccccc2)sc2nc3c(cc12)CN(Cc1ccccc1)CC3` yielded a growth at 0.01 µM (SF-539) of 96%, a growth at 0.1 µM (HOP-92) of 86% and a growth at 100 µM (A549) of 17%.

For `COc1cccc(NC(=O)c2sc3nc4c(cc3c2N)CN(Cc2ccccc2)CC4)c1`, the growth at 0.01 µM (SF-539) was 86%, the growth at 0.1 µM (HOP-92) was 80% and the growth at 100 µM (A549) was -8%.

With `Cc1cc(C)c(NC(=O)c2sc3nc4c(cc3c2N)CN(Cc2ccccc2)CC4)c(C)c1` the growth at 0.01 µM (SF-539) was 91%, the growth at 0.1 µM (HOP-92) was 70% and the growth at 100 µM (A549) was 13%.

In the case of `COc1ccc(S(=O)(=O)n2ccc(-c3ccc4c(c3)CCC(C)(C)O4)n2)cc1`, the growth at 10 µM (EKVX [6]) is reported as 51.6%.

`CN1CCc2nc3sc(C(N)=O)c(N)c3c(-c3cccs3)c2C1` gave a growth at 0.01 µM (HL-60(TB) [1]) of 110%, a growth at 0.01 µM (EKVX [7]) of 100% and a growth at 0.01 µM (SF-539) of 102%. For the same compound, the growth at 0.1 µM (HL-60(TB) [2]) was 104%, the growth at 0.1 µM (EKVX [8]) was 92% and the growth at 0.1 µM (HOP-92) was 116%. It also gave a growth at 1 µM (HL-60(TB) [3]) of 95%, a growth at 1 µM (EKVX [9]) of 91% and a growth at 10 µM (EKVX [6]) of 17%. The growth at 100 µM (HL-60(TB) [4]) was -19%, the growth at 100 µM (A549) was 9% and the growth at 100 µM (EKVX [10]) was 5%. For the same compound, the GI50 (HL-60(TB) [5]) was 2.5 µM, the LC50 (HL-60(TB) [5]) was > 100 µM and the TGI (HL-60(TB) [5]) was 6.97 µM. For the same compound, the GI50 (EKVX [11]) was 3.54 µM, the TGI (EKVX [11]) was > 100 µM and the CC50 (EKVX [11]; read-out: LC50 (the source's name)) was > 100 µM.

`CCc1cccc(C)c1NC(=O)c1sc2nc3c(cc2c1N)C(=O)CCC3` was tested, and the growth at 0.01 µM (HL-60(TB) [1]) was 96%, the growth at 0.01 µM (SF-539) was 89% and the growth at 0.1 µM (HL-60(TB) [2]) was 96%. It also gave a growth at 0.1 µM (HOP-92) of 70%, a growth at 1 µM (HL-60(TB) [3]) of 2% and a growth at 100 µM (HL-60(TB) [4]) of -52%. The growth at 100 µM (A549) was 6%, the GI50 (HL-60(TB) [5]) was 0.319 µM and the LC50 (HL-60(TB) [5]) was ≥ 100 µM. For the same compound, the TGI (HL-60(TB) [5]) was ≥ 100 µM.

`Cc1cccc(NC(=O)c2sc3nc4c(cc3c2N)C(=O)CCC4)c1` was tested, and the growth at 0.01 µM (SF-539) was 90%, the growth at 0.1 µM (HOP-92) was 69% and the growth at 100 µM (A549) was 19%.

`CCc1ccccc1NC(=O)c1sc2nc3c(cc2c1N)C(=O)CCC3` gave a growth at 0.01 µM (HL-60(TB) [1]) of 101%, a growth at 0.01 µM (SF-539) of 92% and a growth at 0.1 µM (HL-60(TB) [2]) of 87%. The growth at 0.1 µM (HOP-92) was 69%, the growth at 1 µM (HL-60(TB) [3]) was 6% and the growth at 100 µM (HL-60(TB) [4]) was -5%. For the same compound, the growth at 100 µM (A549) was 12%, the GI50 (HL-60(TB) [5]) was 0.304 µM and the LC50 (HL-60(TB) [5]) was > 100 µM. It also gave a TGI (HL-60(TB) [5]) of 42 µM.
